Screens: PubChem BioAssay, Johns Hopkins Ion Channel Center
Shown are actives, neighbours in structure and some others; about 3.8% of the full set was active somewhere.
hERG rescue = shields human hERG channel from block by proarrhythmic agents | Q12809 | CHO-hERG, FluxOR thallium flux, dofetilide IC70 present | activation (rescue from dofetilide block), less the hit threshold, % at 10 µM | 310,000 tested, 0.51% active;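 active = activation above the mean of controls blocked by dofetilide plus 5 SD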;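 also: thallium influx through hERG after potassium depolarization seen as dye fluorescence rise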
Kir21 block = blocks the mouse Kir2.1 inward-rectifier potassium channel | B-score at 10 µM | 310,000 tested, 0.85% active | AID 1672 | P35561 | HEK293-Kir2.1, FluxOR thallium flux fluorescence; stronger effect = lower value;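 active = fluorescence ratio B-score at or below minus 3 SD of library scores, with starting-brightness B-score within 2 SD, cut at about -4.2 in these data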;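 also: channel flux triggered by added potassium and thallium sulfate stimulus; B-score of peak minus minimum fluorescence over baseline after thallium stimulus; more negative B-score means stronger Kir2.1 block with less thallium influx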
KCNQ1 inh = human KCNQ1 channel inhibition | P51787 | CHO-K1 KCNQ1, FluxOR thallium flux fluorescence; stronger effect = higher value | B-score at 10 µM | 310,000 tested, 1.3% active;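 active = compounds whose thallium flux B-score, printed positive for inhibition, exceeds three library SD while starting fluorescence stays within three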;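 also: channel opened by potassium depolarization with thallium stimulus after 20 min compound exposure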
Target sequence (P51787 whole entry, looked up): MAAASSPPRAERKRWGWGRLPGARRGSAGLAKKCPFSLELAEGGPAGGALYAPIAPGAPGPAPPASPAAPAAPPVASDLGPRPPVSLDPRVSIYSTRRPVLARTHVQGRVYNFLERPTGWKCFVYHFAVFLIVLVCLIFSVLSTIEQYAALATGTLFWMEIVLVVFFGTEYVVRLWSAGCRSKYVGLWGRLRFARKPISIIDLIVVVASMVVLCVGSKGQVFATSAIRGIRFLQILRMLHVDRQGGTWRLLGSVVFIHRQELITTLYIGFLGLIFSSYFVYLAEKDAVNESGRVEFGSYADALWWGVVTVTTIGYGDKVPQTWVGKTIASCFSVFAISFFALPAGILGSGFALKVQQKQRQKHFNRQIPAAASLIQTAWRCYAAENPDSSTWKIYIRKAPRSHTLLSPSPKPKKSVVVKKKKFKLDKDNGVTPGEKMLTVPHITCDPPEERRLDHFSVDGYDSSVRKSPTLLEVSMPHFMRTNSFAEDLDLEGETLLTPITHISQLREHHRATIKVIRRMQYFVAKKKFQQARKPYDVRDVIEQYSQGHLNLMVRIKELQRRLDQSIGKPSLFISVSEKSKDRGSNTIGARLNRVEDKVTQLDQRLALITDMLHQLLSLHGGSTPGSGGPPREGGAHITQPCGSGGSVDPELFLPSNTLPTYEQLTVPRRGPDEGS
KCNK3 block = human KCNK3 channel inhibition, primary screen | O14649 | CHO-KCNK3 thallium flux, FluxOR fluorescence; stronger effect = lower value | B-score at 10 µM | 340,000 tested, 0.84% active | AID 602410;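 active = B-score under library mean minus 4 SD, starting fluorescence ratio at most library mean plus 5 SD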;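 also: more negative B-score means stronger inhibition of thallium flux through KCNK3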
KCNK9 inh = human KCNK9 channel inhibition. HEK293 KCNK9, FluxOR thallium flux fluorescence; stronger effect = lower value. B-score at 10 µM. AID 488922. Q9NPC2. 310,000 tested, 1.2% active;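 active = ratio B-score over 3 SD below the library mean, with starting fluorescence within 5 SD of its mean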;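 also: negative B-score means less thallium flux so channel inhibition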
KCNQ1 pot = potentiators or activators of human KCNQ1 potassium channel; P51787; CHO-K1 KCNQ1, thallium flux FluxOR fluorescence; stronger effect = higher value; B-score at 10 µM; 310,000 tested, 0.35% active; AID 2648;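 active = fluorescence ratio B-score, a plate-corrected score, at least three library SD, with initial intensity B-score within 5 SD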
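Assay system: CHO-K1 cells stably expressing KCNQ1. Medium: assay buffer for compound exposure, DMSO matched across wells. Timing: 37 °C overnight plating, 90-min dark dye load, 20-min compound pretreatment. Signal: kinetic FluxOR fluorescence, 10 s baseline plus 110 s post-stimulus.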
KCNK9 inh conf = human KCNK9 inhibitor confirmation; shares compounds with KCNK9 inh; HEK293 KCNK9 cells, FluxOR thallium flux fluorescence; inhibition, % at 10 µM; 4,900 tested, 43% active;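 active = thallium signal inhibited by more than 5 SD of the compound-free buffer control wells, on both duplicate plates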
Kir21 sel = selectivity of KCNK9 modulators against mouse Kir2.1; AID 492993; shares compounds with KCNK9 inh; inhibition, % at 10 µM; 4,900 tested, 4% active; Kir2.1 cells, FluxOR thallium flux fluorescence;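 active = thallium signal drop more than 5 SD beyond the mean of the no-compound control wells, seen in both duplicate plates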;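 also: signal is fluorescence rise after thallium addition divided by baseline fluorescence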
KCNK9 uninduced = non-induced cell nonspecific activity of KCNK9 modulators; 4,900 tested, 40% active; shares compounds with KCNK9 inh; non-induced KCNK9-HEK293, FluxOR thallium flux; inhibition, % at 10 µM;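 active = thallium signal drop beyond 5 SD of the untreated control mean, on both duplicate plates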
Numbers stand for hits; n = inactive; x = not tested or not shown.

SMILES | hERG rescue | Kir21 block | KCNQ1 inh | KCNK3 block | KCNK9 inh | KCNQ1 pot | KCNK9 inh conf | Kir21 sel | KCNK9 uninduced
COc1cc(C)ccc1OCCOCCOc1cc(C)c(C)cc1Br | n | n | n | n | n | n | n | n | n
Cc1ccc(Nc2nc(N)nc(-c3oc4ccccc4c3C)n2)cc1 | n | n | n | n | n | n | x | x | x
COC(=O)CNC(c1ccccc1)c1cc(Br)ccc1NC(=O)OCc1ccccc1 (stereo unspecified) | n | n | n | n | -18.1 | n | 74.0% | n | 63.5%
O=C(NNC(=O)C1CCN(S(=O)(=O)c2ccc(Cl)cc2)CC1)c1ccc(S(=O)(=O)N2CCCCC2)cc1 | n | n | n | n | n | n | x | x | x
CC1(C)CC(c2nc(-c3ccccc3)cs2)CCS1 (stereo unspecified) | n | n | n | n | n | n | x | x | x
COc1cc2ccc3c(CCN(C)C)cc(OC)c(OC)c3c2cc1OC | n | n | n | n | n | n | x | x | x
CC(=O)NC(=S)Nc1ccc(N2CCOCC2)c(S(=O)(=O)Nc2cc(Cl)ccc2Cl)c1 | n | n | n | n | -15 | n | 66% | n | 27%
CCCC(=O)C1=C(O)C(C(=O)OC)C(C)(C)CC1=NCc1ccccc1 (stereo unspecified) | n | n | n | n | n | n | x | x | x
COc1cc(C)c(S(=O)(=O)NOCc2ccc([N+](=O)[O-])cc2)c(C)c1C | n | n | n | n | n | n | x | x | x
CCCn1c(SCC(=O)Nc2ccc3c(c2)OCCO3)nnc1-c1ccco1 | n | n | n | n | n | n | x | x | x
O=S(=O)(c1ccccc1F)N1CCN(CCc2ccccc2)CC1 | n | n | n | n | n | n | n | n | n
CCC1CCCCN1S(=O)(=O)c1ccc(NC(=O)c2snnc2C)cc1 (stereo unspecified) | n | n | n | n | n | n | x | x | x
COc1nnc(-c2ccc(C(=O)N3C[C@@H]4C[C@H](C3)c3cccc(=O)n3C4)cc2)c2ccccc12 | n | n | n | n | n | n | x | x | x
COc1ccccc1OCCSc1nc2ccccc2n1CCC(=O)O | n | n | n | n | n | n | x | x | x
Cc1ccc(C(=O)OC(C)C(=O)NC2CCCCC2C)cc1S(=O)(=O)N1CCOCC1 (stereo unspecified) | n | n | n | n | n | n | x | x | x
CCCn1nnc(NC(=O)C(C)Oc2ccc(Cl)cc2Cl)n1 (stereo unspecified) | n | n | n | n | n | n | x | x | x
CC(=O)c1ccc(NC(=O)C2=CC(c3ccco3)=NS(=O)(=O)N2C)cc1 | n | n | n | n | n | n | x | x | x
Cc1cccc(C)c1NC(=S)NCCc1ccccn1 | n | n | n | n | n | n | x | x | x
c1ccc2cc(OCCOCCOc3ccc4ccccc4c3)ccc2c1 | n | n | n | n | n | n | n | n | n
Cc1noc(C)c1COC(=O)Cc1ccc(Cl)cc1 | n | n | n | n | n | n | x | x | x
COc1cccc(Cn2cnc3c(NS(=O)(=O)c4cc(Cl)ccc4Cl)c(C)c(C)cc32)c1 | n | n | n | -9.48 | -15.5 | n | 64.0% | n | n
CCOC(=O)C(NC(=O)CC)(Nc1cc(C)on1)C(F)(F)F (stereo unspecified) | x | x | x | n | x | x | x | x | x
CCn1c(NCc2ccccc2NS(=O)(=O)c2ccc(C)cc2)nc2ccccc21 | n | n | n | n | n | n | x | x | x
COC(=O)N/N=C/c1c(C)nn(-c2cccc(Cl)c2)c1Cl | n | n | n | n | -8.3 | n | 42% | n | 28%
COc1cccc(Cn2cnc3c(NS(=O)(=O)c4cccc(Cl)c4Cl)c(C)c(C)cc32)c1 | n | n | n | n | -12.6 | n | 72.0% | n | n
SMILES | hERG rescue | Kir21 block | KCNQ1 inh | KCNK3 block | KCNK9 inh | KCNQ1 pot | KCNK9 inh conf | Kir21 sel | KCNK9 uninduced
O=C(Nc1ccc(F)cc1F)Nc1sccc1-c1nc2ccccc2s1 | n | n | n | n | -11 | n | 50% | n | 26%
CCCC(=O)Nc1nc(C)c(-c2csc(Nc3cc(OC)ccc3OC)n2)s1 | n | n | n | n | -17 | n | n | n | n
CCc1ccc(NC(=O)COC(=O)/C(=C/c2ccccc2OC)c2ccccc2)cc1 | n | n | n | n | n | n | n | n | n
CC1(C)Oc2ccc3ccc(=O)oc3c2/C(=C/O)C1=O | n | n | n | n | n | n | x | x | x
N#Cc1cc(N)ccc1Sc1ccc(Cl)cc1 | n | n | n | n | -8.5 | n | 38% | n | 32%
CN1CCN(S(=O)(=O)c2cccs2)CC1 | n | n | n | n | n | n | x | x | x
Cc1ccc(NC(=O)CN2CCc3cc4c(cc3C2)OCCCO4)cc1 | n | n | n | n | n | n | x | x | x
COc1cc(OC)nc(Oc2cccc(Cl)c2C)n1 | n | n | n | n | n | n | x | x | x
CCN(C(=O)CSc1nc2cc(Cl)ccc2c(=O)n1Cc1ccco1)C1CCS(=O)(=O)C1 (stereo unspecified) | n | n | n | n | -10.4 | n | n | n | n
COc1ccc(N)c2c1C(=O)c1ccccc1C2=O | n | n | n | n | n | n | x | x | x
O=C(c1ccoc1)N1CCC2(CC1)Oc1ccc(Cl)cc1C(=O)C21CC(c2cccnc2)=NO1 (stereo unspecified) | n | n | n | n | n | n | x | x | x
c1csc(-c2nc(NCC3CCCO3)c3ccccc3n2)c1 (stereo unspecified) | n | n | n | n | n | n | x | x | x
Cc1sc(NC(=O)C2CCCO2)c(C(N)=O)c1C (stereo unspecified) | n | n | n | n | n | n | x | x | x
Clc1ccc(-c2nnc(NCc3ccccc3)c3ccccc23)cc1 | n | n | n | n | n | n | x | x | x
CC(C)Oc1cc2oc(=O)c3c(c2cc1Cl)CCC3 | n | n | n | n | n | n | x | x | x
CN(c1ccccc1)S(=O)(=O)c1ccc(C(=O)OCC(=O)NCc2ccco2)cc1 | n | n | n | n | n | n | x | x | x
CN(C)/N=C/c1ccc(Sc2ccccc2[N+](=O)[O-])o1 | n | n | n | n | n | n | n | n | n
COc1ccc(S(=O)(=O)Nc2cccnc2)cc1 | n | n | n | n | n | n | x | x | x
CC1(C)Cc2c(sc3c2c(N)nc(=S)n3Cc2ccccc2)CO1 | n | n | n | x | n | n | x | x | x
O=C(NNC(=S)NC1CCCCC1)c1sc2ccccc2c1Cl | n | n | n | n | n | n | x | x | x
Cc1ccccc1NC(=O)c1nn(C)c(C(=O)Nc2ccccc2C)c1[N+](=O)[O-] | n | n | n | n | n | n | x | x | x
